Data set [1] has as its system RPE. Nature of the data set: Inhibition of complement activation in human fetal RPE cells assessed as reduction in C5b-9 formation at 1 uM by fluorescence assay in presence of complement-competant human serum. In kind it is cell-based. The procedure, abridged: (§1)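 Human fetal RPE cells from two donor lines (081309, 072810) were grown on porous supports in Miller medium with 5% FCS. Peptide (1 µM; one experiment 1, 10, 50 µM) in serum-free medium with 10% human complement serum was premixed 30 min at RT, then incubated overnight at 37 °C. Samples were PFA-fixed and sections immunostained; the confocal C5b-9/ApoE area ratio is given as % of serum-only control; n = 10; Mann–Whitney U.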

A short description of data set [2]: Solubility of the compound in PBS at pH 7.4 after 24 to 48 hrs by spectrophotometry. In kind it is physicochemical. An outline of the steps:
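About 1 mg peptide put in 200 μL PBS pH 7.4 (top reportable value 5 mg/mL). Vortexed 30 s, centrifuged 13000g for 5 min. Supernatant A280 read and converted to concentration by Beer–Lambert, with extinction coefficients from Trp/Tyr count. Samples held at 4 °C and re-read at 24 and 48 h. Mean and standard deviation of three readings per sample.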

The test system of data set [3] is RPE. Nature of the data set: Inhibition of complement activation in human fetal RPE cells assessed as reduction in C5b-9 formation at 50 uM by fluorescence assay in presence of complement-competant human serum. The data set is classed as cell-based. The procedure, abridged: as §1
The next data set deals with Complement C3 (Homo sapiens, UniProt P01024). In words: Inhibition of C3 cleavage in human serum assessed as reduction in C5b-9 formation compound preincubated for 15 mins measured 1 hr post LPS stimulation by ELISA. A general note: In an ELISA, binding on a coated surface is turned into a signal by an enzyme label.
Complement C3, sequence (P01024 23-667 limits assumed): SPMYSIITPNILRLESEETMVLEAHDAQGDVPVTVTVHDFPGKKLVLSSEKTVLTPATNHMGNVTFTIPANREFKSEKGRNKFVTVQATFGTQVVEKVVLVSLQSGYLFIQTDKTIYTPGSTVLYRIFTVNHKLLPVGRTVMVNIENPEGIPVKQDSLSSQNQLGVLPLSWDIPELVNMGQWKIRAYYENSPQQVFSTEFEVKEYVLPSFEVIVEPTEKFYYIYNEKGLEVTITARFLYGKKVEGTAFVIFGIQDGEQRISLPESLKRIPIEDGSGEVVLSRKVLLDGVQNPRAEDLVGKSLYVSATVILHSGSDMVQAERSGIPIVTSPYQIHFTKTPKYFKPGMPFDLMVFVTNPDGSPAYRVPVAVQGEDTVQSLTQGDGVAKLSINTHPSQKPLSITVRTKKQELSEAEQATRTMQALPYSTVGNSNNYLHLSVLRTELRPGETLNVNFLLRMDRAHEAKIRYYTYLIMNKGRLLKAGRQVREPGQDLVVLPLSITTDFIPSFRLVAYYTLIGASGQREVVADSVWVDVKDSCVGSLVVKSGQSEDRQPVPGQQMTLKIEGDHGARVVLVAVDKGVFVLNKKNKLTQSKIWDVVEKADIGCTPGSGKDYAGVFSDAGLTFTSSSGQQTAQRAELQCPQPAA
Complement C3, sequence (P01024 672-1663 limits assumed): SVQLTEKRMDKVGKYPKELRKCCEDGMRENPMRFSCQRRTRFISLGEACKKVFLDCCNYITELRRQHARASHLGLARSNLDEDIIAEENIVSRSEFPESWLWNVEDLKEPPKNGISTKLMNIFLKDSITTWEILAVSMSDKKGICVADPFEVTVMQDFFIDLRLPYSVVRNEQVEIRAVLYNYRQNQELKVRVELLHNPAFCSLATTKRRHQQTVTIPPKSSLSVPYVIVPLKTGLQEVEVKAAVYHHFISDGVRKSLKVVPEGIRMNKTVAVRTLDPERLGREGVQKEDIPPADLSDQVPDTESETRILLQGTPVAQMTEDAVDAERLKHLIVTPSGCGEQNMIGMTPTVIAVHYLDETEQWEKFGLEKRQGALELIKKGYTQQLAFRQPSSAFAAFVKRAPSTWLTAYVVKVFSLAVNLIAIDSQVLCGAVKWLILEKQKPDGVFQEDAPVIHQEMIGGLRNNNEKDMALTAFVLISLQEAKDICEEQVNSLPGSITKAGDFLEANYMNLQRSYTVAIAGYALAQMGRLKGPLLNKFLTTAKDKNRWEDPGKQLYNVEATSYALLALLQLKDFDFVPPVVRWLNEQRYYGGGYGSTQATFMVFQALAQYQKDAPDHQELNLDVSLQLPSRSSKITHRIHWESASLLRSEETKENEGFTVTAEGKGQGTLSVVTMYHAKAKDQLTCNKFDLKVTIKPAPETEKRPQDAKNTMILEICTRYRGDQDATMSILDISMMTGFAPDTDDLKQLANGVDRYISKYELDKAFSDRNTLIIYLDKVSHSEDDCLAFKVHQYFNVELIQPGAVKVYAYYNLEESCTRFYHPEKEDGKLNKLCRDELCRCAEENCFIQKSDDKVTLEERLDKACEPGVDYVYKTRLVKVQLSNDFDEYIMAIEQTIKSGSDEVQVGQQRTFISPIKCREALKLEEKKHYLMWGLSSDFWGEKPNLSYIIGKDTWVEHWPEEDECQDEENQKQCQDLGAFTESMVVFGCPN

≈ marks a conversion by molar mass, not a printed value. Calls of active or inactive are those of the source. No cut-off for these calls is given here. Positions of bridges follow the written chain, without caps; N, C: chain ends. Non-standard residues stand in square brackets, D forms with d. Residues, ends and D or L forms follow the SMILES beside them. Trp(1-Me) = Cn1cc(C[C@H](N)C(=O)O)c2ccccc21; 1Nal = N[C@@H](Cc1cccc2ccccc12)C(=O)O

By solubility is commonly meant the dissolved amount per volume that the medium holds. Higher therefore signals much dissolved substance. As usually defined, the IC50 is the concentration at which inhibition is half-maximal.

As to `CC[C@H](C)[C@H](NC(C)=O)C(=O)N[C@H]1CSSC[C@@H](C(=O)N[C@H](C(N)=O)[C@@H](C)O)NC(=O)[C@H](CCCNC(=N)N)NC(=O)[C@H](Cc2cnc[nH]2)NC(=O)[C@H](C)NC(=O)CNC(=O)[C@H](Cc2c[nH]c3ccccc23)NC(=O)[C@H](CC(=O)O)NC(=O)[C@H](CCC(N)=O)NC(=O)[C@H](Cc2c[nH]c3ccccc23)NC(=O)[C@H](C(C)C)NC1=O`, the inhibition entry with RPE [1] was “Active”. Also, in data set [2], the concentration in solution (solubility) was 3200 µg/mL (≈ 1980 µM).
As for `CC[C@H](C)[C@H](NC(=O)[C@H](CO)NC(=O)[C@H](CCCNC(=N)N)NC(C)=O)C(=O)N[C@H]1CSSC[C@@H](C(=O)N[C@H](C(N)=O)[C@@H](C)O)NC(=O)[C@H](CCCNC(=N)N)NC(=O)[C@H](Cc2cnc[nH]2)NC(=O)[C@H](C)NC(=O)CNC(=O)[C@H](Cc2c[nH]c3ccccc23)NC(=O)[C@H](CC(=O)O)NC(=O)[C@H](CCC(N)=O)NC(=O)[C@H](Cc2ccc(O)cc2)NC(=O)[C@H](C(C)C)NC1=O`, the inhibition result with RPE [1] is “Active”. The solubility in data set [2] is 5000 µg/mL (≈ 2730 µM).
`CC[C@H](C)[C@H](NC(C)=O)C(=O)N[C@H]1CSSC[C@@H](C(=O)N[C@H](C(N)=O)[C@@H](C)O)NC(=O)[C@H](CCCNC(=N)N)NC(=O)[C@H](Cc2cnc[nH]2)NC(=O)[C@H](C)NC(=O)CNC(=O)[C@H](Cc2c[nH]c3ccccc23)NC(=O)[C@H](CC(=O)O)NC(=O)[C@H](CCC(N)=O)NC(=O)[C@H](Cc2cn(C)c3ccccc23)NC(=O)[C@H](C(C)C)NC1=O` came in with a solubility in data set [2] of 1900 µg/mL (≈ 1170 µM).
As for `CC[C@H](C)[C@H](N)C(=O)N[C@H]1CSSC[C@@H](C(=O)N[C@H](C(N)=O)[C@@H](C)O)NC(=O)[C@H](CCCNC(=N)N)NC(=O)[C@H](Cc2cnc[nH]2)NC(=O)[C@H](Cc2cnc[nH]2)NC(=O)CNC(=O)[C@H](Cc2c[nH]c3ccccc23)NC(=O)[C@H](CC(=O)O)NC(=O)[C@H](CCC(N)=O)NC(=O)[C@H](C(C)C)NC(=O)[C@H](C(C)C)NC1=O`, the inhibition result in the data set with RPE [3] is “Active”.
For `CC[C@H](C)[C@H](NC(C)=O)C(=O)N[C@H]1CSSC[C@@H](C(=O)N[C@H](C(N)=O)[C@@H](C)O)NC(=O)[C@H](CCCNC(=N)N)NC(=O)[C@H](Cc2cnc[nH]2)NC(=O)[C@](C)(CC)NC(=O)CNC(=O)[C@H](Cc2c[nH]c3ccccc23)NC(=O)[C@H](CC(=O)O)NC(=O)[C@H](CCC(N)=O)NC(=O)[C@H](Cc2c[nH]c3ccccc23)NC(=O)[C@H](C(C)C)NC1=O`, the inhibition result in the data set with RPE [1] was “Active”.
Turning to `CC[C@H](C)[C@H](NC(C)=O)C(=O)N[C@H]1CSSC[C@@H](C(=O)N[C@H](C(N)=O)[C@@H](C)O)NC(=O)[C@H](CCCNC(=N)N)NC(=O)[C@H](Cc2cnc[nH]2)NC(=O)[C@H](Cc2cccc3ccccc23)NC(=O)CNC(=O)[C@H](Cc2c[nH]c3ccccc23)NC(=O)[C@H](CC(=O)O)NC(=O)[C@H](CCC(N)=O)NC(=O)[C@H](Cc2c[nH]c3ccccc23)NC(=O)[C@H](C(C)C)NC1=O` (Ac-ICVWQDWG[1Nal]HRCT-NH2; disulfide 2-12), the concentration in solution in data set [2] (solubility) was 100 µg/mL (≈ 57.5 µM).
With `CC[C@H](C)[C@H](NC(C)=O)C(=O)N[C@H]1CSSC[C@@H](C(=O)N[C@H](C(N)=O)[C@@H](C)O)NC(=O)[C@H](CCCNC(=N)N)NC(=O)[C@H](Cc2cnc[nH]2)NC(=O)[C@H](Cc2cccc3ccccc23)NC(=O)CNC(=O)[C@H](Cc2c[nH]c3ccccc23)NC(=O)[C@H](CC(=O)O)NC(=O)[C@H](CCC(N)=O)NC(=O)[C@H](Cc2cn(C)c3ccccc23)NC(=O)[C@H](C(C)C)NC1=O` (Ac-ICV[Trp(1-Me)]QDWG[1Nal]HRCT-NH2; disulfide 2-12), on Complement C3, the IC50 amounted to 4 µM. In data set [2], this molecule showed a solubility of 100 µg/mL (≈ 57 µM).
With `CC(=O)N[C@@H](CC(N)=O)C(=O)N[C@@H](CCCNC(=N)N)C(=O)N[C@@H](CC(C)C)C(=O)N[C@H]1CSSC[C@@H](C(=O)N[C@H](C(N)=O)[C@@H](C)O)NC(=O)[C@H](CCCNC(=N)N)NC(=O)[C@H](Cc2cnc[nH]2)NC(=O)[C@H](C)NC(=O)CNC(=O)[C@H](Cc2c[nH]c3ccccc23)NC(=O)[C@H](CC(=O)O)NC(=O)[C@H](CCC(N)=O)NC(=O)[C@H](Cc2c[nH]c3ccccc23)NC(=O)[C@H](C(C)C)NC1=O` (Ac-NRLCVWQDWGAHRCT-NH2; disulfide 4-14), the inhibition entry in the data set on RPE [1] is “Active”.
Still for that read-out and setting: as for `CC(=O)N[C@@H](CC(N)=O)C(=O)N[C@@H](CCCNC(=N)N)C(=O)N[C@@H](CC(C)C)C(=O)N[C@H]1CSSC[C@@H](C(=O)N[C@H](C(N)=O)[C@@H](C)O)NC(=O)[C@H](CCCNC(=N)N)NC(=O)[C@H](Cc2cnc[nH]2)NC(=O)[C@H](Cc2cccc3ccccc23)NC(=O)CNC(=O)[C@H](Cc2c[nH]c3ccccc23)NC(=O)[C@H](CC(=O)O)NC(=O)[C@H](CCC(N)=O)NC(=O)[C@H](Cc2c[nH]c3ccccc23)NC(=O)[C@H](C(C)C)NC1=O` (Ac-NRLCVWQDWG[1Nal]HRCT-NH2; disulfide 4-14), the entry is “Active”; as for `CC[C@H](C)[C@H](NC(=O)[C@H](CO)NC(=O)[C@H](CCCNC(=N)N)NC(C)=O)C(=O)N[C@H]1CSSC[C@@H](C(=O)N[C@H](C(N)=O)[C@@H](C)O)NC(=O)[C@H](CCCNC(=N)N)NC(=O)[C@H](Cc2cnc[nH]2)NC(=O)[C@H](C)NC(=O)CNC(=O)[C@H](Cc2c[nH]c3ccccc23)NC(=O)[C@H](CC(=O)O)NC(=O)[C@H](CCC(N)=O)NC(=O)[C@H](Cc2cccc3ccccc23)NC(=O)[C@H](C(C)C)NC1=O` (Ac-RSICV[1Nal]QDWGAHRCT-NH2; disulfide 4-14), “Active”.
As to `CC[C@H](C)[C@H](N)C(=O)N[C@H]1CSSC[C@@H](C(=O)N[C@H](C(N)=O)[C@@H](C)O)NC(=O)[C@H](CCCN=C(N)N)NC(=O)[C@H](Cc2cnc[nH]2)NC(=O)[C@H](Cc2cnc[nH]2)NC(=O)CNC(=O)[C@H](Cc2c[nH]c3ccccc23)NC(=O)[C@H](CC(=O)O)NC(=O)[C@H](CCC(N)=O)NC(=O)[C@H](C(C)C)NC(=O)[C@H](C(C)C)NC1=O` [COMPSTATIN], the solubility in data set [2] came out at 4500 µg/mL (≈ 2900 µM).

The values above are taken from ChEMBL document CHEMBL3407367 (J Med Chem, 2015).
